Test results from ChEMBL document CHEMBL3045036, “Chemical composition, plant genetic differences, and antifungal activity of the essential oil of Helichrysum italicum G. Don ssp. microphyllum (Willd) Nym” (2003).
Converted amounts (≈) assume the structure as drawn.

Tests used:
Type in all cases: functional
Phytophthora capsici = assay: Fungicidal activity against Phytophthora capsici
How it was run: (§1)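 Broth microdilution MIC. Essential oil stock of 1 mg/mL was made in sterile broth with 50% ethanol, then serially diluted in 100 µL potato dextrose broth per well. Each well received 1 µL fungal suspension (~1 × 10^5 cells). Incubation matched the paper-disc test: several days at 24 °C. Growth and medium sterility were checked for each strain.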

Globisporangium ultimum = assay: Fungicidal activity against Pythium ultimum; how it was run: as §1
Botrytis cinerea = assay: Fungicidal activity against Botryotinia fuckeliana; how it was run: as §1
Pyricularia oryzae = assay: Fungicidal activity against Magnaporthe oryzae; how it was run: as §1
Cercospora beticola = assay: Fungicidal activity against Cercospora beticola; how it was run: as §1
Athelia rolfsii = assay: Fungicidal activity against Athelia rolfsii; conditions: Agroathelia rolfsii; how it was run: as §1
Helminthosporium = assay: Fungicidal activity against Helminthosporium oryzae; how it was run: as §1
Fusarium graminearum = assay: Fungicidal activity against Fusarium graminearum; how it was run: as §1
Zymoseptoria tritici = assay: Fungicidal activity against Zymoseptoria tritici; how it was run: as §1
[1] = system: Fusarium oxysporum f. sp. lycopersici; assay: Fungicidal activity against Fusarium oxysporum f. sp. Lycopersici; how it was run: as §1
Rhizoctonia solani = assay: Fungicidal activity against Rhizoctonia solani; how it was run: as §1

## COCC(=O)N(c1c(C)cccc1C)C(C)C(=O)OC (stereo unspecified) [METALAXYL]
Phytophthora capsici
  MIC: 1.5 µg/mL (≈ 5.37 µM)
Globisporangium ultimum
  MIC: 0.6 µg/mL (≈ 2.15 µM)

## CCOC(=O)C1(C)OC(=O)N(c2cc(Cl)cc(Cl)c2)C1=O (stereo unspecified) [CHLOZOLINATE]
Botrytis cinerea
  MIC: 3.1 µg/mL (≈ 9.33 µM)

## CO/N=C(\C(=O)OC)c1ccccc1COc1ccccc1C [KRESOXYM-METHYL]
Pyricularia oryzae
  MIC: 1.5 µg/mL (≈ 4.79 µM)

## FC(F)C(F)(F)OCC(Cn1cncn1)c1ccc(Cl)cc1Cl (stereo unspecified) [TETRACONAZOLE]
Cercospora beticola
  MIC: 1.5 µg/mL (≈ 4.03 µM)
Athelia rolfsii
  MIC: 25 µg/mL (≈ 67.2 µM)
Helminthosporium
  MIC: 0.1 µg/mL (≈ 0.269 µM)

## CCCCNC(=O)n1c(NC(=O)OC)nc2ccccc21 [BENOMYL]
Fusarium graminearum
  MIC: 0.6 µg/mL (≈ 2.07 µM)
Zymoseptoria tritici
  MIC: 0.6 µg/mL (≈ 2.07 µM)
[1]
  MIC: 1.5 µg/mL (≈ 5.17 µM)
Rhizoctonia solani
  MIC: 6.2 µg/mL (≈ 21.4 µM)
